According to ChEMBL document CHEMBL1153829, “Exploiting chemical libraries, structure, and genomics in the search for kinase inhibitors” (Science, 1998):
Activity calls are given as the source filed them. The rule behind the calls is not given here.

Key:
Saccharomyces cerevisiae [1] = experiment: Increase in HSP12 mRNA level in delta snq2, delta pdr5 and delta erg6 knock out yeast YRP1 at 25 µM after 2 hrs by high-density oligonucleotide array; assay type: functional, organism-based
Procedure, shortened: (§1)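 Drug-sensitized S. cerevisiae cultures grown to late logarithmic phase, then exposed to 25 μM inhibitor for 2 h. Polyadenylated mRNA isolated, converted to biotin-labeled cRNA and hybridized to a set of four high-density arrays carrying more than 260,000 25-nucleotide oligomers. Transcripts scored as changed when they shifted more than twofold in triplicate hybridizations for each of two independent experiments.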

[2] = Induction of microtubule […]
Saccharomyces cerevisiae [3] = experiment: Increase in PCL5 mRNA level in delta snq2, delta pdr5 and delta erg6 knock out yeast YRP1 at 25 µM after 2 hrs by high-density oligonucleotide array; assay type: functional, organism-based; procedure, shortened: as §1
Nucleic Acid = experiment: Induction of condensation of DNA; assay type: nucleic-acid assay
Saccharomyces cerevisiae [4] = experiment: Growth inhibition of delta snq2, delta pdr5 and delta erg6 knock out yeast YRP1 after 2 hrs; assay type: functional
Saccharomyces cerevisiae [5] = experiment: Upregulation of HSP30 gene expression in delta snq2, delta pdr5 and delta erg6 knock out yeast YRP1 at 25 µM after 2 hrs by high-density oligonucleotide array; assay type: functional, organism-based; settings: 25 M
Procedure, shortened: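 Drug-sensitized yeast strain grown to late logarithmic phase, then exposed to 25 μM inhibitor for 2 h. Polyadenylated mRNA was isolated and converted to biotin-labeled cRNA, which was hybridized to a set of four arrays carrying over 260,000 25-nucleotide oligomers. Transcripts changing more than twofold were scored, from triplicate hybridizations in each of two independent experiments.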

Saccharomyces cerevisiae [6] = experiment: Effect on HTA1 gene expression in delta snq2, delta pdr5 and delta erg6 knock out yeast YRP1 bearing cdc28-4 mutant allele assessed as change in mRNA level at 25 µM after 2 hrs by high-density oligonucleotide array; assay type: functional, organism-based

Activity [2]	Activity (Nucleic Acid)	SMILES	Activity (Saccharomyces cerevisiae [1])	Activity (Saccharomyces cerevisiae [3])	GI50 (Saccharomyces cerevisiae [4])	Activity (Saccharomyces cerevisiae [5])	Activity (Saccharomyces cerevisiae [6])
Active	Active	CC(C)n1cnc2/c(=N/c3cccc(Cl)c3)nc(NCCO)[nH]c21	Active	Active	30 µM	Active	Active
–	–	CN1CC[C@H](c2c(O)cc(O)c3c(=O)cc(-c4ccccc4Cl)oc23)[C@H](O)C1 [ALVOCIDIB]	Active	Active	–	Active	Active
